# Source: ChEMBL document CHEMBL1149284, “Discovery of pyrano[3,4-b]indoles as potent and selective HCV NS5B polymerase inhibitors” (J Med Chem, 2004)
# The source made the active and inactive calls. No cut-off for these calls is given here.
# Experiments:
# [1] = Inhibition of HCV NS5B polymerase; parameters: species or system Hepacivirus hominis
# Procedure, shortened: (§1)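 In vitro nucleotide incorporation assay using functionally active recombinant NS5B with a hairpin-like primed RNA substrate. Controls: enzyme without compound (positive) and enzyme with basilen blue (negative). Result reported as IC50.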
# [2] = Cytotoxicity against Huh7 cells by MTS assay; assay type: cell-based; conditions: human, huh-7
# Procedure, shortened: (§2)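 MTS metabolic assay run on rapidly dividing and on stationary cells.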
# [3] = target: DNA polymerase beta (Homo sapiens, UniProt P06746); assay: Inhibition of human DNA polymerase beta
# [4] = Inhibition of calf thymus polymerase alpha; parameters: species or system Bos taurus
# [5] = Inhibition of HIV reverse transcriptase; parameters: species or system Human immunodeficiency virus
# [6] = system: Vero; assay: Cytotoxicity against Vero cells by MTS assay; assay type: cell-based; conditions: chlorocebus sabaeus; procedure, shortened: as §2
# [7] = Inhibition of helicase; parameters: species or system Homo sapiens
# [8] = Inhibition of HCV 1a NS5B polymerase; parameters: species or system Hepatitis C virus subtype 1a
# Procedure, shortened: (§3)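 In vitro nucleotide incorporation assay using functionally active recombinant NS5B enzyme and a hairpin-like primed RNA substrate. Enzyme without compound served as the positive control, and enzyme with basilen blue dye as the negative control. IC50 values were determined.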
# [9] = system: Hepatitis C virus; assay: Inhibition of HCV 1b NS5B polymerase; parameters: species or system Hepatitis C virus subtype 1b; procedure, shortened: as §1
# [10] = Inhibition of HCV 3a NS5B polymerase; parameters: species or system Hepatitis C virus subtype 3a; procedure, shortened: as §3
# [11] = system: Hepatitis C virus; assay: Reduction of viral RNA in Huh7 cells containing HCV sub-genomic replicon after 3 days; assay type: functional, organism-based, Hepacivirus hominis; conditions: Huh-7, 72 h
# [12] = species: Homo sapiens; assay: Inhibition of human mitochondrial DNA polymerase gamma up to 80 uM
# [13] = system: Hepatitis C virus; assay: Reduction of viral protein in Huh7 cells containing HCV sub-genomic replicon after 3 days; assay type: functional, organism-based; conditions: Hepacivirus hominis; Huh-7
IC50 [1] [nM],SMILES,Activity [2],also measured
60,CCC[C@]1(CC(=O)O)OCCc2c1[nH]c1c(Cl)ccc(Cl)c21,33 µM,–
630,CCC[C@@]1(CC(=O)O)OCCc2c1[nH]c1c(C)cc(F)c(C#N)c21,> 50 µM,–
2000,CCC[C@]1(CC(=O)O)OCCc2c1[nH]c1c(Cl)ccc(CC)c21,> 50 µM,–
> 30000,CCc1ccc(Cl)c2[nH]c3c(c12)CCOC3(CC)CC(=O)O (centres undefined),–,–
440,CCC[C@]1(CC(=O)O)OCCc2c1[nH]c1c(F)ccc(C#N)c21,> 50 µM,–
2400,"CCCC1(CC(=O)O)OCCc2c1[nH]c1c(C)ccc(C#N)c21 (single isomer, unassigned)",> 50 µM,–
3000,CCCC1(CC(=O)O)OCCc2c1[nH]c1c(Cl)ccc(CC)c21 (centres undefined),Not Active,IC50 [3]: > 100 µM; IC50 [4]: > 100 µM; IC50 [5]: > 100 µM; Activity [6]: Not Active; IC50 [7]: > 75 µM
> 30000,CCCC1(CC(=O)OCC)OCCc2c1[nH]c1c(C)ccc(C#N)c21 (centres undefined),–,–
80,CCC[C@]1(CC(=O)O)OCCc2c1[nH]c1c(C)cc(F)c(C#N)c21,> 50 µM,–
270,CCCC1(CC(=O)O)OCCc2c1[nH]c1c(Cl)ccc(Cl)c21 (centres undefined),–,–
1100,CCC[C@@]1(CC(=O)O)OCCc2c1[nH]c1c(Cl)ccc(Cl)c21,49 µM,–
570,CCCC1(CC(=O)O)OCCc2c1[nH]c1c(C)ccc(C#N)c21 (centres undefined),–,–
120,CCCC1(CC(=O)O)OCCc2c1[nH]c1c(C)cc(F)c(C#N)c21 (centres undefined),–,–
6000,CCCC1(CC(=O)O)OCCc2c1[nH]c1cccc(Cl)c21 (centres undefined),–,–
5200,CCC[C@@]1(CC(=O)O)OCCc2c1[nH]c1c(F)ccc(C#N)c21,> 50 µM,–
1000,CCCC1(CC(=O)O)OCCc2c1[nH]c1c(F)ccc(C#N)c21 (centres undefined),–,–
> 15000,CCC[C@@]1(CC(=O)O)OCCc2c1[nH]c1c(Cl)ccc(CC)c21,> 50 µM,–

SMILES,IC50 [1] [nM],Activity [2],also measured
CCC[C@]1(CC(=O)O)OCCc2c1[nH]c1c(C)ccc(C#N)c21,330,–,IC50 [8]: 300 nM; IC50 [9]: 300 nM; IC50 [10]: 300 nM; EC50 [11]: 4.8 µM; Activity [12]: inactive; Activity [13]: Dose-dependent effect
